Converted amounts (≈) assume the structure as drawn.
How the values were obtained:
[1] = (§1) Competitive binding affinity to full length 6His-tagged recombinant Escherichia coli FimH CRD expressed in Escherichia coli HM125 after 1 hr in presence of fluorescence labelled N-(2-(3-(3',6'-dihydroxy-3-oxo-3H-spiro[isobenzofuran-1,9'-xanthene]-5-yl)thioureido)ethyl)-4-methylbenzamide by fluorescence polarization assay
Outline: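 Full-length FimH was stabilized by FimG donor-strand peptide complementation. Serially diluted competitor was titrated into 300 nM FimHFL plus 10 nM fluorescent ligand in 20 mM HEPES pH 7.4, 150 mM NaCl, 50 μg/mL BSA. Mixtures were incubated ≥1 h at rt, and FP was read at excitation 485 nm and emission 528 nm. KD came from an equilibrium competition fit, n = 1.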

[2] = as §1, with “to” for “to full length”, “lectin domain” for “CRD”, “24 hrs” for “1 hr”
Outline: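 FimH lectin domain (His6-tagged via thrombin site) was expressed in E. coli HM125 and affinity-purified. Serially diluted competitor was added to 50 nM protein plus 50 nM fluorescent ligand in 20 mM HEPES pH 7.4, 150 mM NaCl, 50 μg/mL BSA. Mixtures were incubated ≥24 h at equilibrium, and FP was read at 485/528 nm. KD came from an equilibrium competition fit, n = 3, SD.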

[3] = Kinetic solubility of compound in pH 7.4 buffer after 15 hrs; format: physicochemical; settings: read-out: Kinetic_solubility
Outline: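 DMSO stock (100 mM) was diluted into aqueous universal buffer pH 7.4 to 1 mM final (1% DMSO), in triplicate. After 15 h, solutions were filtered and mixed 1:1 with 1-propanol. Dissolved amount was quantified by UV (190–500 nm) against reference spectra at 0.167 mM in buffer/propanol.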

[4] = 1-octanol/water partition coefficient, log D of the compound at 1 uM at pH 7.4 after 2 hrs by LC-MS analysis; format: physicochemical
[5] = Binding affinity to full length 6His-tagged recombinant Escherichia coli FimH CRD expressed in Escherichia coli HM125 by isothermal titration calorimetry
Outline: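 FimHFL was coexpressed with FimC in E. coli HM125, and FimC was displaced by a FimG donor-strand peptide to give a stable construct. Buffer was 20 mM HEPES pH 7.4, 150 mM NaCl, with protein extensively dialyzed against it. Ligand (200–600 μM) was titrated into 20.3–62.1 μM protein in 1.5–2 μL injections at rt, single run. Isotherms were integrated automatically.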

Escherichia coli = assay: Selectivity ratio of Kd for full length 6His-tagged recombinant Escherichia coli FimH CRD expressed in Escherichia coli HM125 to Kd for 6His-tagged recombinant Escherichia coli FimH lectin domain expressed in Escherichia coli HM125
Outline: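 Competitive FP, with Kd for each construct and the ratio taken as FimHFL/FimHLD. FimHFL was stabilised by donor-strand (DsG) complementation, run at 300 nM with 10 nM tracer for ≥1 h. FimHLD and tracer were equimolar at 50 nM, ≥24 h. Buffer: 20 mM HEPES pH 7.4, 150 mM NaCl, 50 μg/mL BSA; rt. Ex 485/em 528 nm, equilibrium competition fit; FL n=1, LD n=3.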

| SMILES | Kd [1] [nM] | Kd [2] [nM] | solubility kinetic at 15 h [3] [µg/mL] | logD at 2 h, 1 µM [4] | Kd [5] [nM] | Selectivity ratio (Escherichia coli) |
| --- | --- | --- | --- | --- | --- | --- |
| OC[C@H]1O[C@H](Oc2ccc(-c3ccc(Cl)c(C(F)(F)F)c3)cc2Cl)[C@@H](O)[C@@H](O)[C@@H]1O | 377 | 5.7 | 1 (≈ 2.13 µM) |  |  |  |
| CC(=O)c1ccc(-c2ccc(O[C@H]3O[C@H](CO)[C@@H](O)[C@H](O)[C@@H]3O)c(Cl)c2)cc1 | 98.6 | 0.3 | 16 (≈ 39.1 µM) | 2.1 |  |  |
| CCCCCCCO[C@H]1O[C@H](CO)[C@@H](O)[C@H](O)[C@@H]1O | 3600 |  | > 3000 | 1.7 | 3200 | 100 |
| COc1ccccc1-c1ccc(O[C@H]2O[C@H](CO)[C@@H](O)[C@H](O)[C@@H]2O)c(Cl)c1 | 391 | 2.3 | > 280 | 2.4 |  |  |
| OC[C@H]1O[C@H](Oc2ccc(-c3ccc(Cl)cc3Cl)cc2Cl)[C@@H](O)[C@@H](O)[C@@H]1O | 465 | 2.8 | 8 (≈ 18.4 µM) |  |  |  |
| O=[N+]([O-])c1cccc(-c2ccc(O[C@H]3O[C@H](CO)[C@@H](O)[C@H](O)[C@@H]3O)c(Cl)c2)c1 | 39.1 | 0.1 | 23 (≈ 55.9 µM) | 2.4 |  |  |
| Cc1ccc(C(=O)NCCNC(=S)Nc2ccc3c(c2)C(=O)OC32c3ccc(O)cc3Oc3cc(O)ccc32)cc1 | 137 |  |  |  |  |  |
| OC[C@H]1O[C@H](Oc2ccc(-c3ccc(Cl)cc3)cc2Cl)[C@@H](O)[C@@H](O)[C@@H]1O | 251 | 3.9 | 3.5 (≈ 8.72 µM) | 3.3 |  |  |
| N#Cc1cccc(-c2ccc(O[C@H]3O[C@H](CO)[C@@H](O)[C@H](O)[C@@H]3O)c(Cl)c2)c1 | 85.9 | 0.3 | 227 (≈ 579 µM) | 2.1 |  |  |
| N#Cc1ccc(-c2ccc(O[C@H]3O[C@H](CO)[C@@H](O)[C@H](O)[C@@H]3O)c(Cl)c2)cc1 | 83.8 |  |  |  | 130 |  |
| COc1ccc(-c2ccc(O[C@H]3O[C@H](CO)[C@@H](O)[C@H](O)[C@@H]3O)c(Cl)c2)cc1 | 344 | 2 | 3.8 (≈ 9.58 µM) | 2.7 |  |  |
| Cc1ccc(-c2ccc(O[C@H]3O[C@H](CO)[C@@H](O)[C@H](O)[C@@H]3O)c(Cl)c2)cc1 | 297 | 2.7 | 7.4 (≈ 19.4 µM) | 3.3 |  |  |
| Cc1ccccc1-c1ccc(O[C@H]2O[C@H](CO)[C@@H](O)[C@H](O)[C@@H]2O)c(Cl)c1 | 436 | 2.5 | 135 (≈ 354 µM) | 2.9 |  |  |
| OC[C@H]1O[C@H](Oc2ccc(-c3ccccc3Cl)cc2Cl)[C@@H](O)[C@@H](O)[C@@H]1O | 434 | 2.6 | 28 (≈ 69.8 µM) | 3.1 |  |  |
| OC[C@H]1O[C@H](Oc2ccc(-c3ccccc3)cc2Cl)[C@@H](O)[C@@H](O)[C@@H]1O | 458 | 2.8 | 5.5 (≈ 15 µM) | 2.6 |  |  |
| O=[N+]([O-])c1ccc(-c2ccc(O[C@H]3O[C@H](CO)[C@@H](O)[C@H](O)[C@@H]3O)c(Cl)c2)cc1 | 140 | 0.5 | 117 (≈ 284 µM) | 2.3 |  |  |
| OC[C@H]1O[C@H](Oc2ccc(-c3cccc(Cl)c3)cc2Cl)[C@@H](O)[C@@H](O)[C@@H]1O | 353 | 2.3 | 5.7 (≈ 14.2 µM) | 3.2 |  |  |
| OC[C@H]1O[C@H](Oc2ccc(-c3cccc(C(F)(F)F)c3)cc2Cl)[C@@H](O)[C@@H](O)[C@@H]1O | 575 | 3.3 | 36 (≈ 82.8 µM) | 3.3 |  |  |
| OC[C@H]1O[C@H](Oc2ccc(-c3ccc(Cl)c(Cl)c3)cc2Cl)[C@@H](O)[C@@H](O)[C@@H]1O | 692 | 4.3 | 2.3 (≈ 5.28 µM) |  |  |  |
| OC[C@H]1O[C@H](Oc2ccc(-c3ccc(C(F)(F)F)cc3)cc2Cl)[C@@H](O)[C@@H](O)[C@@H]1O | 415 | 3.9 | 22 (≈ 50.6 µM) | 3.4 |  |  |
| Cc1cccc(-c2ccc(O[C@H]3O[C@H](CO)[C@@H](O)[C@H](O)[C@@H]3O)c(Cl)c2)c1 | 380 | 1.7 | 7.1 (≈ 18.6 µM) | 3 |  |  |

— ChEMBL document CHEMBL4014317, “Urinary Tract Infection: Which Conformation of the Bacterial Lectin FimH Is Therapeutically Relevant?” (J Med Chem, 2017)
